Laboratory results: ChEMBL document CHEMBL4177692, “Synthesis and antidepressant activity of a series of arylalkanol and aralkyl piperazine derivatives targeting SSRI/5-HT1A/5-HT7” (Bioorg Med Chem Lett, 2017)

Legend:
[1] = target: Sodium-dependent serotonin transporter (Rattus norvegicus) (UniProt P31652); assay: Inhibition of SERT in rat brain synaptosomes assessed as reduction in [3H]-5-HT uptake at 10 uM measured after 15 mins by scintillation counting method relative to control; type: subcellular
Chain of Sodium-dependent serotonin transporter (Rattus norvegicus) (P31652 whole entry): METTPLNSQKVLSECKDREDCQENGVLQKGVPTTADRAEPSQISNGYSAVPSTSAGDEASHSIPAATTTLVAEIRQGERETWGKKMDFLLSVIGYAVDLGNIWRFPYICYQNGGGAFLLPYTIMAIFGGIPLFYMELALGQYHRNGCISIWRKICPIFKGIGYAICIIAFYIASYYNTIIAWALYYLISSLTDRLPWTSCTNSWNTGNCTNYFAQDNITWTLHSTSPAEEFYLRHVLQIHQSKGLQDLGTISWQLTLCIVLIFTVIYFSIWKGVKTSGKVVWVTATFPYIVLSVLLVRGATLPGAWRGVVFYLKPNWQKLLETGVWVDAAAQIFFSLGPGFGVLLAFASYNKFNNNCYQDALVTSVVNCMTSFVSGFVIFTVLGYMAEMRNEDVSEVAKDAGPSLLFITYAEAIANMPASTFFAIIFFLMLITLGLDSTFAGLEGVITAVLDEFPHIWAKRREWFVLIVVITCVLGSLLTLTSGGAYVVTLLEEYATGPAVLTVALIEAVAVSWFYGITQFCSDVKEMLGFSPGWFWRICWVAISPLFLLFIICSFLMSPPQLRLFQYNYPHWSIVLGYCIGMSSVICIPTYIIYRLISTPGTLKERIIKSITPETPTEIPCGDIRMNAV
How it was run: (§1)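 The 5-HT1A assay displaced [3H]-8-OH-DPAT from HEK-293 cell membrane homogenates. The 5-HT7 assay displaced [3H]-LSD from CHO cell membrane homogenates. The SERT assay measured [3H]-5-HT uptake into rat brain synaptosomes.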

[2] = target: T1, 5-hydroxytryptamine receptor 1A (Homo sapiens) (UniProt P08908); assay: Displacement of [3H]8-OH-DPAT from recombinant human 5-HT1A receptor expressed in HEK293 cell membranes at 10 uM measured after 60 mins by scintillation counting method; how it was run: as §1
T1 sequence (whole entry): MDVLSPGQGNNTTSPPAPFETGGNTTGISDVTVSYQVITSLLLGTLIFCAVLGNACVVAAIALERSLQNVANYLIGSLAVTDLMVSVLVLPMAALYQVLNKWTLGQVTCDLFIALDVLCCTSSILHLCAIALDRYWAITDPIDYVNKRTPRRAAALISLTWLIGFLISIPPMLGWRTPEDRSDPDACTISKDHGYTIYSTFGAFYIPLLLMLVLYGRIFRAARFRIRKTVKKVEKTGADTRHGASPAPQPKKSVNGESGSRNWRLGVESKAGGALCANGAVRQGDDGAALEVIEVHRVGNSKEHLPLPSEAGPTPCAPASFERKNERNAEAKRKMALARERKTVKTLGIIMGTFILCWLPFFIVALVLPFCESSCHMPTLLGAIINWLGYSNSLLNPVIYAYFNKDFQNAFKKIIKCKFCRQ

[3] = target: T2, 5-hydroxytryptamine receptor 7 (Homo sapiens, UniProt P34969); assay: Displacement of [3H]-LSD from recombinant human 5-HT7 receptor expressed in CHO cell membranes at 10 uM measured after 60 mins by scintillation counting method; how it was run: as §1
T2 sequence (P34969 whole entry): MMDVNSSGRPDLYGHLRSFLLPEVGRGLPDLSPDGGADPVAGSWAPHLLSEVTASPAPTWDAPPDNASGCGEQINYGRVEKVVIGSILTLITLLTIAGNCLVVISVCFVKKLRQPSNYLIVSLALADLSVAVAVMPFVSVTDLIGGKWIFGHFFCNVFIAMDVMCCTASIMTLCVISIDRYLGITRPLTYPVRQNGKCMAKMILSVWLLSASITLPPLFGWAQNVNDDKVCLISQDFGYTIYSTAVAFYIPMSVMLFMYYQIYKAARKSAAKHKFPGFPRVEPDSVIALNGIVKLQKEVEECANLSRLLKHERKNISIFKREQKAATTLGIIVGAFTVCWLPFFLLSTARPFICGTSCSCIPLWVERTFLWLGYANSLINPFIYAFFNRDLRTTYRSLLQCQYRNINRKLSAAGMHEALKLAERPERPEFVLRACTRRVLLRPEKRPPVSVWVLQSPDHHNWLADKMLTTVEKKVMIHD

[4] = target: T3, 5-hydroxytryptamine receptor 1A (Homo sapiens, UniProt P08908); assay: Binding affinity to 5-HT1A receptor (unknown origin)
T3 sequence (P08908 whole entry): T1 sequence (whole entry)

[5] = target: Sodium-dependent serotonin transporter (Homo sapiens, UniProt P31645); assay: Binding affinity to SERT (unknown origin)
Chain of Sodium-dependent serotonin transporter (Homo sapiens, UniProt P31645) (P31645 whole entry): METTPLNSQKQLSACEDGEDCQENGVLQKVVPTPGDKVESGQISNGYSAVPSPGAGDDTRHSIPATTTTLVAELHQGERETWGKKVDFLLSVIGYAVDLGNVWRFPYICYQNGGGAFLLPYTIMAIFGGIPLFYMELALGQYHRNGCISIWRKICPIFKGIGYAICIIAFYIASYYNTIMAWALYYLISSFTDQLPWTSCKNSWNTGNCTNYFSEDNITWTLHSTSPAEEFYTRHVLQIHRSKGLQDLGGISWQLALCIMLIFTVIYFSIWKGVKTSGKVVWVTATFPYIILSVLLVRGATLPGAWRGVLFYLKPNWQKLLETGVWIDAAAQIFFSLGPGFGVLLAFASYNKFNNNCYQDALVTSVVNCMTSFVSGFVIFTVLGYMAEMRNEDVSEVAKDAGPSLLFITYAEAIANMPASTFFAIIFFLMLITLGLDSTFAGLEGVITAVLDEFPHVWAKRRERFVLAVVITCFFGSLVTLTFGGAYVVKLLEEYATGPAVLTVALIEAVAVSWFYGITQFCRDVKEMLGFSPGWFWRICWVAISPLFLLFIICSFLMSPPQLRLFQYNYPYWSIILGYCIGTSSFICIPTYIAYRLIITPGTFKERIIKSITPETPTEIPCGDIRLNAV

[6] = target: T4, Sodium-dependent serotonin transporter (Rattus norvegicus, UniProt P31652); assay: Inhibition of SERT in rat brain synaptosomes assessed as reduction in [3H]-5-HT uptake measured after 15 mins by scintillation counting method; type: subcellular
T4 sequence (P31652 whole entry): as the sequence (P31652 whole entry) above
How it was run: (§2)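 The 5-HT1A assay used [3H]-8-OH-DPAT displacement on HEK-293 membranes. The 5-HT7 assay used [3H]-LSD displacement on CHO membranes. The SERT assay measured [3H]-5-HT uptake into rat brain synaptosomes.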

[7] = target: T3, 5-hydroxytryptamine receptor 1A; assay: Displacement of [3H]8-OH-DPAT from recombinant human 5-HT1A receptor expressed in HEK293 cell membranes measured after 60 mins by scintillation counting method
[8] = target: T2, 5-hydroxytryptamine receptor 7; assay: Displacement of [3H]-LSD from recombinant human 5-HT7 receptor expressed in CHO cell membranes measured after 60 mins by scintillation counting method; how it was run: as §2
[9] = Half-life in rat liver microsomes at 1 uM in presence of NADPH regenerating system by LC-MS/MS analysis; type: ADME, microsome
[10] = Clearance in rat liver microsomes at 1 uM measured after 90 mins in presence of NADPH regenerating system by LC-MS/MS analysis; type: ADME, microsome; details: read-out: CLH
Mus musculus [11] = assay: Antidepressant-like activity in mouse assessed as reduction in immobility time at 20 mg/kg, po administered once daily for 7 days measured last 4 mins of 6 mins test by forced swim test relative to control; type: functional; design: scale not given: the % may be the effect or the level left
How it was run: (§3)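 Mouse forced swim test. Oral dosing once daily for 7 days at 10, 20 or 40 mg/kg/day. […] Read-out is immobility time. Data given as mean ± SEM, n = 10 per group, tested against vehicle at P<0.05 and P<0.01.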

Mus musculus [12] = assay: Antidepressant-like activity in mouse assessed as reduction in immobility time at 40 mg/kg, po administered once daily for 7 days measured last 4 mins of 6 mins test by forced swim test relative to control; type: functional; design: scale not given: the % may be the effect or the level left; how it was run: as §3
Mus musculus [13] = assay: Antidepressant-like activity in mouse assessed as reduction in immobility time at 10 mg/kg, po administered once daily for 7 days measured last 4 mins of 6 mins test by forced swim test relative to control; type: functional; design: scale not given: the % may be the effect or the level left; how it was run: as §3
Mus musculus [14] = assay: Antidepressant-like activity in po dosed mouse assessed as reduction in immobility time administered once daily for 7 days measured last 4 mins of 6 mins test by forced swim test; type: functional, organism-based; how it was run: as §3
[15] = target: T5, 5-hydroxytryptamine receptor 1A (Rattus norvegicus, UniProt P19327); assay: Displacement of [3H]8-OH-DPAT from rat cerebral cortex 5-HT1A receptor
T5 sequence (P19327 whole entry): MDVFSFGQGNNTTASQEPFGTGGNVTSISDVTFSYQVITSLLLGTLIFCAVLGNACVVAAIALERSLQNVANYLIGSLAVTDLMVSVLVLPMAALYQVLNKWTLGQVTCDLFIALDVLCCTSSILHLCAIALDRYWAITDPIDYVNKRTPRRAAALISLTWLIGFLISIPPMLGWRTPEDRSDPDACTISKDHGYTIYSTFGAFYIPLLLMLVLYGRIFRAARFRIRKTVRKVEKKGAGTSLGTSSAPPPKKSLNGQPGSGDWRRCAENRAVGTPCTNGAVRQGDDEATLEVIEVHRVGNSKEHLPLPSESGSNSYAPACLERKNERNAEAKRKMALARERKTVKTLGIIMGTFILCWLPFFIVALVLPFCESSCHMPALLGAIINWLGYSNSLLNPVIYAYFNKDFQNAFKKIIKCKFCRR

[16] = target: T4, Sodium-dependent serotonin transporter; assay: Displacement of [3H]-paroxetine from rat cerebral cortex SERT

Row | inhibition [1] [%] | inhibition [2] [%] | inhibition [3] [%] | IC50 [6] [nM] | Compound | also measured
1 | 61.6 | 93.9 | 97.3 | – | Cc1ccccc1-c1ccccc1N1CCN(CCc2ccc(Cl)c(Cl)c2)CC1 | –
2 | 88.8 | 99.3 | 101 | – | COc1ccccc1N1CCN(CCC(O)c2ccc(Cl)c(Cl)c2)CC1 (stereo not drawn) | –
3 | 105 | 91.5 | 69.8 | – | OC(CCN1CCN(c2cccc(-c3ccccc3)c2)CC1)c1ccc(Cl)c(Cl)c1 (stereo not drawn) | –
4 | 89 | 99.9 | 101 | – | CSc1ccccc1N1CCN(CCC(O)c2ccc(Cl)c(Cl)c2)CC1 (stereo not drawn) | –
5 | – | – | – | – | COc1ccccc1N1CCN(CCCN2CCOc3ccccc32)CC1 | Ki [4]: 1.48 nM; IC50 [5]: 195 nM
6 | 31.5 | 83.2 | 93.5 | – | Cc1ccc(-c2ccccc2N2CCN(CCc3ccc(Cl)c(Cl)c3)CC2)c(C)c1 | –
7 | 72.3 | 98.4 | 94.7 | – | Cc1cccc(-c2ccccc2N2CCN(CCc3ccc(Cl)c(Cl)c3)CC2)c1 | –
8 | 65.8 | 99.5 | 98.1 | – | Cc1ccc(-c2ccccc2N2CCN(CCc3ccc(Cl)c(Cl)c3)CC2)cc1 | –
9 | 66.1 | 98.7 | 97.5 | – | COc1ccc(-c2ccccc2N2CCN(CCc3ccc(Cl)c(Cl)c3)CC2)cc1 | –
10 | 98.9 | 98.9 | 102 | 590 | OC(CCN1CCN(c2ccccc2-c2ccccc2)CC1)c1ccc(Cl)c(Cl)c1 (stereo not drawn) | –
11 | 102 | 98.7 | 96 | 100 | Clc1ccc(CCN2CCN(c3nsc4ccccc34)CC2)cc1Cl | Ki [7]: 0.84 nM; Ki [8]: 12 nM; half-life at 1 µM [9]: 5.3 min; microsomal CLint at 1 µM [10]: 262 µL/min/mg; Activity (Mus musculus [11]): 21%; Activity (Mus musculus [12]): 45%; Activity (Mus musculus [13]): 17%; Activity (Mus musculus [14]): Dose-dependent effect
12 | 92.1 | 98.8 | 96.7 | 950 | Fc1ccc(-c2ccccc2N2CCN(CCc3ccc(Cl)c(Cl)c3)CC2)cc1 | –
13 | 112 | 98.5 | 99.8 | 340 | OC(CN1CCN(c2ccccc2)CC1)c1ccc(Cl)c(Cl)c1 (stereo not drawn) | Ki [7]: 2.4 nM; Ki [8]: 3.2 nM; half-life at 1 µM [9]: 6.1 min; microsomal CLint at 1 µM [10]: 226 µL/min/mg; Activity (Mus musculus [11]): 26%; Activity (Mus musculus [12]): 30%; Activity (Mus musculus [13]): 16%; Activity (Mus musculus [14]): Dose-dependent effect
14 | 84.9 | 99.4 | 102 | – | Oc1ccccc1N1CCN(CCC(O)c2ccc(Cl)c(Cl)c2)CC1 (stereo not drawn) | –
15 | – | – | – | – | COc1ccccc1N1CCN(CCC(O)c2csc3ccc(F)cc23)CC1 (stereo not drawn) | Ki [15]: 2.3 nM; Ki [16]: 12 nM
16 | – | – | – | – | COc1ccc2[nH]c([S+]([O-])Cc3ncc(C)c(OC)c3C)nc2c1 (stereo not drawn) [OMEPRAZOLE] | half-life at 1 µM [9]: 8.5 min; microsomal CLint at 1 µM [10]: 163 µL/min/mg
17 | 97.2 | 99.7 | 96.4 | 880 | Fc1cccc(-c2ccccc2N2CCN(CCc3ccc(Cl)c(Cl)c3)CC2)c1 | –
18 | 17.6 | 96.8 | 93.2 | – | Cc1ccc(-c2ccccc2N2CCN(CCc3ccc(Cl)c(Cl)c3)CC2)cc1C | –

Row | Compound | inhibition [1] [%] | inhibition [2] [%] | inhibition [3] [%] | IC50 [6] [nM] | also measured
19 | Clc1ccc(CCN2CCN(c3ccccc3-c3ccccc3)CC2)cc1Cl | 104 | 97.8 | 101 | 840 | Ki [7]: 6.3 nM; Ki [8]: 0.75 nM
20 | Cc1ccc(Sc2ccccc2N2CCNCC2)c(C)c1 [VORTIOXETINE] | – | – | – | 2.9 | Ki [8]: 26 nM; half-life at 1 µM [9]: 9 min; microsomal CLint at 1 µM [10]: 153 µL/min/mg; Activity (Mus musculus [11]): 34 - 35%
